Assay results reported in ChEMBL document CHEMBL3259666, “Discovery of a neuroprotective chemical, (S)-N-(3-(3,6-dibromo-9H-carbazol-9-yl)-2-fluoropropyl)-6-methoxypyridin-2-amine [(-)-P7C3-S243], with improved druglike properties” (J Med Chem, 2014).
The source made the active and inactive calls. The calls are words filed in the database; no cut-off is given here.

Experiments:
Liver microsome [1] = experiment: Half life in rat liver microsomes; format: ADME
Liver microsome [2] = experiment: Half life in dog liver microsomes; format: ADME, Canis lupus familiaris
Hepatocyte = experiment: Half life in mouse hepatocytes; format: ADME, cell-based
Brain [3] = experiment: AUC in mouse brain at 20 mg/kg, po by HPLC/MS/MS analysis; format: ADME, organism-based; set-up: dose 20 mg/kg, route oral; settings: in vivo
In short: (§1)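 Mouse PK. Compound formulated in 5% DMSO/10% cremophor EL/85% D5W (pH 7.2) and given IV, IP or by oral gavage. Mice killed at varying times with CO2. Citrated plasma and PBS brain homogenate (3-fold volume) were protein-precipitated with acetonitrile containing 0.15% formic acid and analysed by HPLC/MS/MS against spiked blank standards. Noncompartmental analysis was used, with F = (AUCoral/AUCIV)×(DoseIV/Doseoral)×100%. Values are mean ± SEM.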

[4] = Half life in mouse at 20 mg/kg, po by HPLC/MS/MS analysis; format: ADME, organism-based; set-up: dose 20 mg/kg, route oral; settings: in vivo; in short: as §1
Mus musculus [5] = experiment: Neuroprotective activity in substantia nigra of C57Bl/6 mouse neurogenesis model assessed as protection from MPTP-induced cell death in mature neurons at 10 mg/kg/day, ip bid administered for 21 days by immunohistochemical analysis relative to vehicle-treated control; format: functional; settings: route intraperitoneal
In short: (§2)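 MPTP model in adult male C57Bl/6 mice, individually housed 1 week. MPTP free base 30 mg/kg/day IP for 5 days. From day 6 (24 h after the last MPTP dose), compound or vehicle given IP twice daily for 21 days. Mice were then perfused with 4% paraformaldehyde. SNc sectioned at 30 μm intervals and every fourth section stained for TH (DAB, hematoxylin counterstain). TH+ cells counted blinded; mean ± SEM, compared with vehicle + MPTP.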

Mus musculus [6] = experiment: Toxicity in C57Bl/6 mouse assessed as effect on appearance up to 10 mg/kg/day, ip bid administered for 21 days; format: organism-based; set-up: route intraperitoneal; settings: in vivo, 504 h
[7] = Half life in mouse at 20 mg/kg, ip by HPLC/MS/MS analysis; format: ADME, organism-based; set-up: dose 20 mg/kg, route intraperitoneal; settings: in vivo; in short: as §1
Mus musculus [8] = experiment: Toxicity in C57Bl/6 mouse assessed as effect on behavior up to 10 mg/kg/day, ip bid administered for 21 days; format: organism-based; set-up: route intraperitoneal; settings: in vivo, 504 h
Mus musculus [9] = experiment: Neuroprotective activity in wild type C57BL/J6 mouse assessed as survival of newborn hippocampal neurons at 0.1 to 10 uM, icv administered for 7 days by BrdU staining-based microscopy relative to vehicle-treated control; format: functional, organism-based
In short: (§3)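 Adult (12-week) wild-type C57BL/J6 mice. Compound infused ICV into the left lateral ventricle by osmotic minipump at 0.5 μL/h for 7 days, with BrdU 50 mg/kg/day IP for 6 days. Perfused 24 h after the last BrdU dose. BrdU antigen unmasked (formamide/SSC at 65 °C, then 2 M HCl); anti-BrdU staining. BrdU+ cells in the contralateral dentate gyrus SGZ counted in every fifth 40 μm section and normalised to dentate gyrus volume.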

[10] = Half life in mouse at 10 mg/kg, ip by HPLC/MS/MS analysis; format: ADME, organism-based; set-up: dose 10 mg/kg, route intraperitoneal; settings: in vivo; in short: as §1
Plasma [11] = experiment: Bioavailability in mouse plasma at 20 mg/kg, ip by HPLC/MS/MS analysis; format: ADME, organism-based; settings: in vivo; in short: as §1
[12] = Half life in mouse at 10 mg/kg, iv by HPLC/MS/MS analysis; format: ADME, organism-based; set-up: dose 10 mg/kg, route intravenous; settings: in vivo; in short: as §1
Mus musculus [13] = experiment: Neuroprotective activity in wild type C57BL/J6 mouse assessed as survival of newborn hippocampal neurons at 1 to 10 mg/kg/day, ip bid administered for 7 days by BrdU staining-based immunohistochemical analysis relative to vehicle-treated control; format: functional, organism-based
In short: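 Adult (12-week) wild-type C57BL/J6 mice. Compound given IP twice daily for 7 days, with BrdU 50 mg/kg/day IP. Perfused with 4% paraformaldehyde 24 h after the last BrdU dose. Anti-BrdU immunostaining after formamide/HCl unmasking. BrdU+ cells in the dentate gyrus SGZ counted in every fifth 40 μm section and normalised to dentate gyrus volume; mean ± SEM.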

Brain [14] = experiment: Bioavailability in mouse brain at 20 mg/kg, po by HPLC/MS/MS analysis; format: ADME, organism-based; settings: in vivo; in short: as §1
Liver = experiment: Half life in mouse liver microsomes; format: ADME
Brain [15] = experiment: AUC in mouse brain at 10 mg/kg, iv by HPLC/MS/MS analysis; format: ADME, organism-based; set-up: dose 10 mg/kg, route intravenous; settings: in vivo; in short: as §1
Mus musculus [16] = experiment: Toxicity in C57Bl/6 mouse assessed as effect on weight up to 10 mg/kg/day, ip bid administered for 21 days; format: organism-based; set-up: route intraperitoneal; settings: in vivo, 504 h
Mus musculus [17] = experiment: Neuroprotective activity in wild type C57BL/J6 mouse assessed as survival of newborn hippocampal neurons at 10 uM, icv administered for 7 days by BrdU staining-based immunohistochemical analysis relative to vehicle-treated control; format: functional, organism-based
In short: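 Adult (12 week old) C57BL/J6 mice, environmentally deprived; compound infused via osmotic minipump into left lateral ventricle at 0.5 μL/h for 7 days. BrdU IP 50 mg kg–1 day–1 for 6 days during infusion; perfusion 24 h after last BrdU. BrdU+ cells in SGZ/dentate gyrus of contralateral hemisphere counted in every fifth 40 μm section, normalized to dentate gyrus volume; mean ± SEM.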

Plasma [18] = experiment: Bioavailability in mouse plasma at 20 mg/kg, po by HPLC/MS/MS analysis; format: ADME, organism-based; settings: in vivo; in short: as §1
Brain [19] = experiment: Bioavailability in mouse brain at 10 mg/kg, ip by HPLC/MS/MS analysis; format: ADME, organism-based; settings: in vivo; in short: as §1
[20] = Half life in monkey liver microsomes; format: ADME, Macaca mulatta; settings: rhesus monkey
Brain [21] = experiment: AUC in mouse brain at 10 mg/kg, ip by HPLC/MS/MS analysis; format: ADME, organism-based; set-up: dose 10 mg/kg, route intraperitoneal; settings: in vivo; in short: as §1
Plasma [22] = experiment: Bioavailability in mouse plasma at 10 mg/kg, ip by HPLC/MS/MS analysis; format: ADME, organism-based; settings: in vivo; in short: as §1
Liver microsome [23] = experiment: Half life in human liver microsomes; format: ADME
Brain [24] = experiment: AUC in mouse brain at 20 mg/kg, ip by HPLC/MS/MS analysis; format: ADME, organism-based; set-up: dose 20 mg/kg, route intraperitoneal; settings: in vivo; in short: as §1
Mus musculus [25] = experiment: Neuroprotective activity in wild type C57BL/J6 mouse assessed as survival of newborn hippocampal neurons at 10 uM, icv administered for 7 days by BrdU staining-based microscopy relative to vehicle-treated control; format: functional, organism-based; in short: as §3
Mus musculus [26] = experiment: Neuroprotective activity in substantia nigra of C57Bl/6 mouse neurogenesis model assessed as protection from MPTP-induced cell death in mature neurons at 1 mg/kg/day, ip bid administered for 21 days by immunohistochemical analysis relative to vehicle-treated control; format: functional, organism-based; in short: as §2
Brain [27] = experiment: Bioavailability in mouse brain at 20 mg/kg, ip by HPLC/MS/MS analysis; format: ADME, organism-based; settings: in vivo; in short: as §1

Question: With `COc1cccc(NCC(F)Cn2c3ccc(Br)cc3c3cc(Br)ccc32)n1` (racemic) as the molecule, how does the t1/2 (Liver microsome [1]) read?
Answer: > 4 h

Question: What about the t1/2 (Liver microsome [2]) of the same molecule?
Answer: 0.75 h

Question: What about the t1/2 (Hepatocyte) of the same molecule?
Answer: > 4 h

Question: What about the AUC (Brain [3]) of the same molecule?
Answer: 388 µg·min/g

Question: And the half-life [4]?
Answer: 9.6 h

Question: And the Activity (Mus musculus [5])?
Answer: 85%

Question: What about the Activity (Mus musculus [6]) of the same molecule?
Answer: Non-toxic

Question: And the half-life [7]?
Answer: 15 h

Question: What about the Activity (Mus musculus [8]) of the same molecule?
Answer: Non-toxic

Question: And the Activity (Mus musculus [9])?
Answer: Active

Question: What about the half-life [10] of the same molecule?
Answer: > 24 h

Question: What about the F (Plasma [11]) of the same molecule?
Answer: 90%

Question: What about the half-life [12] of the same molecule?
Answer: 7.4 h

Question: What about the Activity (Mus musculus [13]) of the same molecule?
Answer: Active

Question: What about the F (Brain [14]) of the same molecule?
Answer: 29%

Question: What about the t1/2 (Liver) of the same molecule?
Answer: 0.817 h

Question: What about the AUC (Brain [15]) of the same molecule?
Answer: 671 µg·min/g

Question: What about the Activity (Mus musculus [16]) of the same molecule?
Answer: Non-toxic

Question: And the Activity (Mus musculus [17])?
Answer: Active

Question: And the F (Plasma [18])?
Answer: 38%

Question: What about the F (Brain [19]) of the same molecule?
Answer: 28%

Question: What about the t1/2 [20] of the same molecule?
Answer: 1.35 h

Question: What about the AUC (Brain [21]) of the same molecule?
Answer: 189 µg·min/g

Question: And the F (Plasma [22])?
Answer: 66%

Question: What about the t1/2 (Liver microsome [23]) of the same molecule?
Answer: 1.95 h

Question: What about the AUC (Brain [24]) of the same molecule?
Answer: 319 µg·min/g

Question: What about the Activity (Mus musculus [25]) of the same molecule?
Answer: Active

Question: What about the Activity (Mus musculus [26]) of the same molecule?
Answer: Active

Question: What about the F (Brain [27]) of the same molecule?
Answer: 48%

Question: For `OC(CNc1ccccc1)Cn1c2ccc(Br)cc2c2cc(Br)ccc21` (stereo unspecified), which Activity (Mus musculus [17]) is on record?
Answer: Active

Question: For `[N-]=[N+]=NCC(F)Cn1c2ccc(Br)cc2c2cc(Br)ccc21` (stereo unspecified), which Activity (Mus musculus [17]) is on record?
Answer: inactive
